This assay can be described thus: inhibitors of GR-EGFP nuclear translocation, primary screen, dynein cargo transport inhibitor project, imaging, high-content, 3617.4 mouse cells (AID 1381). Conditions: stimulated with dexamethasone, 1 µM. In outline: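 Also added – dexamethasone, 1.0 µM final · Buffer or medium – tet-free, stripped-serum medium · Schedule – induction 48 h, compound 1 h, agonist 30 min · Detection – formaldehyde fixation, Hoechst nuclear stain, 10x automated fluorescence imaging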

Setting [1] is: measured here: cell count per field, at 20 µM.
Setting [2] is: measured here: cytoplasmic GR-EGFP intensity, at 20 µM, stronger effect = higher value.
Setting [3] is: measured here: nuclear GR-EGFP intensity, at 20 µM, stronger effect = lower value.
Setting [4] is: measured here: cell count per field, at 50 µM.
Where [5] appears, read: measured here: cytoplasmic GR-EGFP intensity, at 50 µM, stronger effect = higher value.
Where [6] appears, read: measured here: nuclear GR-EGFP intensity, at 50 µM, stronger effect = lower value.

Experimental findings from PubChem BioAssay AID1381 (University of Pittsburgh Molecular Library Screening Center, 2008) are described below.

Among all 220,000 compounds or so, about 1,000 (0.45%) were called active.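 Rule for the calls: active = plate z-score of nuclear minus cytoplasmic receptor signal below a set negative limit, without overly bright fluorescence or cell loss (cut at about -3.5 in these data, passing the limit was not always enough); inactive = the rest, inconclusive results apart.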 This excerpt belongs to a sample that is enriched for actives.

With `COc1cccc(N2C(=O)NC(=O)/C(=C\c3ccc([N+](=O)[O-])s3)C2=O)c1`, the z-score runs as follows: (at 20 µM, stronger effect = lower value) -6.53 (active); under setting [1], -0.425; under setting [2], 2.64; under setting [3], -2.61.

`CN(C)CC1Oc2ccccc2OC1(O)c1ccccc1` (stereo not given): the z-score was -6.23 (active) (at 20 µM, stronger effect = lower value); 1.09 under setting [1]; 1.79 under setting [2]; -2.55 under setting [3].

Regarding `Cc1c(C(=O)O)cccc1-n1c(C)cc(/C=C2\C(=O)NC(=O)N(c3ccc4c(c3)OCO4)C2=O)c1C`, the z-score was -0.66 (inactive) (at 20 µM, stronger effect = lower value); 0.519 under setting [1]; -0.101 under setting [2]; -0.113 under setting [3].

For `CCC(C)n1c(O)c(/C=N/Nc2nc3c(c(=O)n(C)c(=O)n3C)n2C)c(=O)[nH]c1=S` (stereo not given), the z-score by setting is: (at 20 µM, stronger effect = lower value) -0.95 (inactive); under setting [1], 0.937; under setting [2], -0.21; under setting [3], -0.129.

As to `O=C1NC(=O)N(c2ccc(F)cc2)C(=O)/C1=C/c1ccc2c(c1)CCCN2Cc1ccccc1`, the z-score was -0.735 (inactive) (at 20 µM, stronger effect = lower value); -0.42 under setting [1]; 4.11 under setting [2]; 0.344 under setting [3].

For `Cc1cc(C=C2C(=O)NC(=O)NC2=O)c(C)n1-c1ccncc1`, the z-score (at 20 µM, stronger effect = lower value) is 1.16 (inactive); the z-score under setting [1] was -1.04; the z-score under setting [2] was -0.229; the z-score under setting [3] was 0.621.

In the case of `COc1ccc(NC(=O)c2cn(CCC#N)nc2-c2ccc([N+](=O)[O-])cc2)cc1`, the z-score was -0.74 (inactive) (at 20 µM, stronger effect = lower value); 0.149 under setting [1]; -0.33 under setting [2]; -0.871 under setting [3].

As for `OC1/C(=C/c2ccc(C(F)(F)F)cc2)N2CCC1CC2` (stereo not given), the z-score reads like this: (at 20 µM, stronger effect = lower value) -1.47 (inactive); under setting [1], 0.879; under setting [2], -0.265; under setting [3], -0.69.

As to `c1cc2c(cc1CCNC1CCCCCC1)OCO2`, the z-score runs as follows: (at 50 µM, stronger effect = lower value) 1.01 (inactive); under setting [4], 0.684; under setting [5], -0.246; under setting [6], 0.379.

For `CCN(CC)C(=O)c1ccc(NC(=O)c2cc(-n3cnnc3)ccc2Cl)cc1`, the z-score was 1.07 (inactive) (at 50 µM, stronger effect = lower value); -0.204 under setting [4]; -0.239 under setting [5]; 0.487 under setting [6].

Consider `CCCC[N+]1(C)C2CC(OC(=O)C(CO)c3ccccc3)CC1C1OC12` (stereo not given), for which the z-score (at 20 µM, stronger effect = lower value) was -0.526 (inactive); the z-score under setting [1] is 0.258; the z-score under setting [2] was -0.759; the z-score under setting [3] is 0.0484.

On to `Cc1cccc(N2C(=O)NC(=O)/C(=C\c3cnn(-c4ccccc4)c3)C2=O)c1`, for which the z-score runs as follows: (at 20 µM, stronger effect = lower value) 0.124 (inactive); under setting [1], -0.649; under setting [2], -0.166; under setting [3], 0.444.

On to `O=C1NC(=O)N(c2ccccc2)C(=O)/C1=C/c1ccc([N+](=O)[O-])s1`, for which the z-score reads like this: (at 20 µM, stronger effect = lower value) -5.82 (active); under setting [1], 0.268; under setting [2], 2.42; under setting [3], -2.58.

Take `CC(c1ccccc1)(c1ccccc1)c1ccncc1`: the z-score is, setting by setting: (at 20 µM, stronger effect = lower value) -0.152 (inactive); under setting [1], -0.267; under setting [2], -0.379; under setting [3], -0.628.

Take `Cc1ccccc1N1C(=O)NC(=O)/C(=C\c2cc(C)n(C)c2C)C1=O`: the z-score was -0.127 (inactive) (at 20 µM, stronger effect = lower value); 0.901 under setting [1]; -0.306 under setting [2]; -0.135 under setting [3].
